Source: PubChem BioAssay AID463079 (The Scripps Research Institute Molecular Screening Center, 2010)
The campaign covered roughly 330,000 compounds. About 2,000 (0.61%) were called active.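 Rule for the calls: active = inhibition above that plate's mean sample inhibition plus 3 SD (cut at about 26% in these data); inactive = the rest.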 What follows is part of a selection rich in actives, with near analogues and random picks from the rest.

test: nonselective Gq signaling inhibition in CHO cells – cell-based, fluorescence, Fluo-8 calcium dye, counter-screen for OX1R antagonist project, primary screen (AID 463079); details: parental CHO-K1, ATP-induced calcium, Fluo-8 fluorescence; at 5.6 µM; stronger effect = higher value;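 note: 0% = ATP-challenged DMSO wells and 100% = DMSO wells without ATP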
Summary of the method: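 Material: parental CHO cells / Compound: single nominal dose of 5.6 µM per compound / Signal: Fluo-8 fluorescence / Replicates: singlicate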

| Compound | inhibition |
| --- | --- |
| CCCOC(=O)c1[nH]c2c(c1C)C(=O)CC(c1cccs1)C2 (centres undefined) | -21.6% (inactive) |
| COc1ccc(NC(=O)c2ccccc2[N+](=O)[O-])cc1OC | -4.31% (inactive) |
| CCOC(=O)N1CCN(C(=O)C2CCN(Cc3ccc(OC)cc3OC)CC2)CC1 | -15.1% (inactive) |
| CCSc1nsc(NC(=O)Nc2cccc(C(C)=O)c2)n1 | 66.5% (active) |
| O=C(NCCc1c[nH]c2ccc(Cl)cc12)c1ccc([N+](=O)[O-])cc1 | 8.94% (inactive) |
| Cc1ccccc1S(=O)(=O)N1[C@@H](c2cccc(Cl)c2)C(C(=O)O)=CC[C@H]1c1ccc(Cl)cc1 | -5.28% (inactive) |
| CC[C@]12c3[nH]c4ccc(OC)cc4c3CCN1C(=O)C(CC(=O)NCc1ccco1)C[C@@H]2C(=O)N1CCN(C(=O)C2CC2)CC1 (some centres undefined) | -3.18% (inactive) |
| CC(C)c1nnc(NC(=O)COC(=O)/C=C/c2ccc([N+](=O)[O-])cc2)s1 | -9.22% (inactive) |
| CCCCCCCCCCOC(=O)Cn1c(COc2cccc(OC)c2)[n+](C)c2ccccc21 | 43.2% (active) |
| COc1ccc(NC(=O)CSCc2ccc([N+](=O)[O-])cc2)cc1OC | -6.67% (inactive) |
| Cc1ccc(S(=O)(=O)NCc2csc(C)n2)c(C)c1 | -13.8% (inactive) |
| COCCCNc1nc2c(-c3cccc(C)c3)nnn2c2ccc(Cl)cc12 | -27.9% (inactive) |
| CCN(CC)C(=O)[C@H]1C[C@H](CC(=O)NCC23CC4CC(CC(C4)C2)C3)C(=O)N2CCc3c([nH]c4cc(CCC(=O)N(C)C)ccc34)[C@]12C | -25.6% (inactive) |
| CCOc1ccccc1OCC(=O)Nc1ccccc1C(=O)NC1CC1 | 14.9% (inactive) |
| Oc1cc(O)c2c(c1)OC(c1ccc(O)c(O)c1)C(O)C2 (centres undefined) | -0.43% (inactive) |
| COc1ccc(-c2csc(NC(=O)COC(=O)Cc3ccc(Cl)cc3Cl)n2)cc1 | -7.84% (inactive) |
| NNC(=O)C1CC(O)CN1S(=O)(=O)c1ccc(Cl)cc1 (centres undefined) | -12.3% (inactive) |
| CCc1ccccc1NC(=O)c1ccc2c(c1)CCN2S(C)(=O)=O | -12.5% (inactive) |
| O=C(/C=C(O)/C=C/c1ccc(O)cc1)/C=C/c1ccc(O)cc1 | 44.2% (active) |
| Cc1nc(CNS(=O)(=O)c2ccc(Oc3ccccc3)cc2)cs1 | 44.4% (active) |
| CN(C)c1ccc(C(CC(=O)O)C(=O)O)cc1 (centres undefined) | 26.3% (active) |
| CCOC(=O)c1c(C)[nH]c(C(=O)OCC(=O)c2ccc(OC)cc2OC)c1C | -26.3% (inactive) |
| COc1cc(OC)c(-n2c(C)cc(C=O)c2C)cc1Cl | -12.5% (inactive) |

| Compound | inhibition |
| --- | --- |
| COc1cc(OC)c(N2CC(C(=O)Nc3cc(Cl)ccc3N3CCOCC3)CC2=O)cc1Cl (centres undefined) | -16.6% (inactive) |
| Cc1ccc([C@@H]2CC=C(C(=O)O)[C@H](c3cccc(Cl)c3)N2S(=O)(=O)c2ccc(C)cc2)cc1 | -14.4% (inactive) |
| CCOC(=O)C1CCCN(C(=O)CSc2nnc3nc(C)cc(C)n23)C1 (centres undefined) | -13.2% (inactive) |
| S=C(NCCC1=CCCCC1)Nc1ccccc1 | 6.17% (inactive) |
| CSc1sc(C)cc1C1C(C#N)=C(N)N(c2cccnc2)C2=C1C(=O)CCC2 (centres undefined) | -13.3% (inactive) |
| Cc1nnc(SCC(=O)N2c3ccccc3C(C)(c3ccc(Cl)cc3)CC2(C)C)s1 (centres undefined) | -18.2% (inactive) |
| COCCCNC(=O)c1ccc(CNS(=O)(=O)c2ccc(NC(C)=O)cc2)cc1 | -6.87% (inactive) |
| Cc1ccc(O/C=C2\OC(=O)c3ccccc32)cc1 | 3.04% (inactive) |
| CCOC(=O)CN(C(=O)COc1nc(-c2ccccc2)cc(C)c1C#N)c1ccc(F)cc1 | -20.7% (inactive) |
| CC1CCN(c2ccc(-c3ccc(NC(=O)c4ccco4)cc3)nn2)CC1 | 45% (active) |
| c1ccc(-c2cc3c(NCC4COc5ccccc5O4)ncnc3s2)cc1 (centres undefined) | 2.37% (inactive) |
| COc1ccc(NS(=O)(=O)c2cc(NC(=O)C3CCCCC3)ccc2N2CCOCC2)cc1 | 5.3% (inactive) |
| Cc1ccccc1C(=O)NC(=S)NC1CC1 | -11.8% (inactive) |
| Cc1ccc(CN(Cc2cccnc2)C(=S)Nc2cc(Cl)ccc2C)cc1 | 64.7% (active) |
| O=C(c1ccc(Br)o1)N1CCN(CCOc2ccccc2)CC1 | -7.03% (inactive) |
| Cc1cccc(C(=O)OCC(=O)Nc2sc3c(c2C#N)CCC3)c1 | -1.94% (inactive) |
| CCCN1C(=O)C(NS(=O)(=O)c2ccc(N)cc2)(C(F)(F)F)C(C(=O)OC)=C1C (centres undefined) | -9.93% (inactive) |
| CCn1nccc1C(=O)Nc1ccc(S(=O)(=O)NC23CC4CC(CC(C4)C2)C3)cc1 | 61% (active) |
| Cc1ccc(O)c(NC(=S)NC(=O)COc2ccc(Br)cc2)c1 | 58.4% (active) |
| O=C(O)c1ccc2c3c(cccc13)C(=O)N(OS(=O)(=O)c1ccccc1)C2=O | -10.1% (inactive) |
| COc1ccc(CC(=O)Nc2nc(-c3ccc(F)c(F)c3)cs2)cc1OC | 55.3% (active) |
| CSCCC(C(=O)NC1=NCCS1)N1C(=O)c2ccccc2C1=O (centres undefined) | 1.01% (inactive) |
| CC1CCCCN1CCCNC(=O)Cn1ncc2c([nH]c3ccccc32)c1=O (centres undefined) | -10.7% (inactive) |

| Compound | inhibition |
| --- | --- |
| O=C(Nc1ccc(S(=O)(=O)Nc2ncccn2)cc1)C12CC3CC(CC(C3)C1)C2 | -8.7% (inactive) |
| COc1ccc(NC(=O)CC2C(=O)OCC3CCCCN32)cc1Cl (centres undefined) | -17.2% (inactive) |
| CC(=O)NC(CC(=O)O)c1ccc(F)cc1 (centres undefined) | 14.5% (inactive) |
| Cc1nc2nc(CSc3nc4ccccc4s3)cc(=O)n2[nH]1 | -18.4% (inactive) |
| COc1ccc(S(=O)(=O)N(C)CC(=O)N2CCCC2)cc1 | 0.64% (inactive) |
| C=CCOc1cccc(C2C(C(=O)c3ccc(C)o3)=C(O)C(=O)N2CCCn2ccnc2)c1 (centres undefined) | 4.82% (inactive) |
| COc1cc(F)c(C2=CC(=O)CC(C)(C)C2)cc1F | -13.2% (inactive) |
| N#Cc1ccc(C(=O)Nc2nc(-c3cccs3)c(C(=O)C(F)(F)F)s2)cc1 | 25.4% (active) |
| CCOC(=O)C1=C(c2ccccc2)N=C2SCC(=O)N2C1c1ccc(O)c(OC)c1 (centres undefined) | -27.1% (inactive) |
| CC(C)(C)c1ccc(/C=C/C(=O)Nc2ncccn2)cc1 | -20.1% (inactive) |
| O=C(Nc1ccc2ccccc2c1)Nc1ccc2snnc2c1 | 55.2% (active) |
| COc1ccc(CNc2ncnc3ccccc23)cc1 | 30% (active) |
| Cc1cc(OCCCCOc2ccc(C#N)cc2)ccc1[N+](=O)[O-] | 44.9% (active) |
| Cc1cc(OC(=O)c2ccc(Cl)cc2)cc(=O)n1C | -3.96% (inactive) |
| CCOC(=O)C1CCCN(C(=O)c2cccc(S(=O)(=O)N3CCOCC3)c2)C1 (centres undefined) | -2.51% (inactive) |
| COc1ccccc1C(=O)C(O)c1ccccc1OC (centres undefined) | -2.08% (inactive) |
| CN(C)S(=O)(=O)c1ccc(NC(=O)N2CCOCC2)cc1 | -16.7% (inactive) |
| CCOC(=O)c1sc(NC(=O)CSc2nc(C)cc(C(F)(F)F)n2)c(C#N)c1C | 4.56% (inactive) |
| Cc1ccc(NC(=O)c2sccc2C)cc1[N+](=O)[O-] | -13% (inactive) |
| FC(F)(F)C1CCCN(c2nsc3ccccc23)C1 (centres undefined) | 51.7% (active) |
| O=C(Nc1ccc(NC(=O)c2ccco2)c(Cl)c1)c1cccc([N+](=O)[O-])c1 | -6.79% (inactive) |
| CN1CCC(=NNC(=O)CN(c2cccc(Cl)c2)S(C)(=O)=O)CC1 | -9.11% (inactive) |
| CC(=O)c1ccc(NC(=S)NC(=O)CC(C)C)cc1 | 7.82% (inactive) |

| Compound | inhibition |
| --- | --- |
| Cc1cccc(C)c1NC(=O)CNC(=O)c1c(C)nn(-c2ccccc2)c1C | 9.7% (inactive) |
| Cc1cc(N2C(=O)C(O)=C(C(=O)c3ccc(C)o3)C2c2ccc(OCc3ccccc3)cc2)no1 (centres undefined) | -17.5% (inactive) |
| Cc1cccn2c(=O)c(/C=C(\C#N)C(N)=O)c(N3CCCCCC3)nc12 | -34.3% (inactive) |
| COc1cc2c(cc1OC)C(C(=O)NCc1ccco1)C1c3ccccc3CCN1C2=O (centres undefined) | -23.7% (inactive) |
| N#C/C(=C/c1ccc(Cl)cc1)NC(=O)c1ccccc1 | 50.3% (active) |
| CC[C@]1(O)C[C@@H]2CN(CCc3c([nH]c4ccccc34)[C@@](C(=O)OC)(c3cc4c(cc3OC)N(C)[C@H]3[C@@](O)(C(=O)OC)[C@H](OC(C)=O)[C@]5(CC)C=CCN6CC[C@]43[C@@H]65)C2)C1 | -20.6% (inactive) |
| CC(C)(C)c1ccc(CCC2OCC(CN3CCOCC3)O2)cc1 (centres undefined) | -9.27% (inactive) |
| Cc1n[nH]c(C)c1S(=O)(=O)N1CCCC(C(=O)NCC2COc3ccccc3O2)C1 (centres undefined) | -6.84% (inactive) |
| Cc1ccc2cccc(O)c2[n+]1[O-] | -4.21% (inactive) |
| O=Cc1c(Cl)cccc1Cl | -9.8% (inactive) |
| Cc1nn(C)cc1N1C(=O)c2cccc3c(N)ccc(c23)C1=O | 36.8% (active) |
| Cc1ccnc(-n2sc3ccccc3c2=O)n1 | 46.3% (active) |
| COc1cc(OC)cc(-c2cc3ccc(F)cc3cn2)c1 | -22.7% (inactive) |
| O=C(/C=C/c1ccc(F)cc1)Nc1cccc(S(=O)(=O)Nc2cccc(C(F)(F)F)c2)c1 | -1.97% (inactive) |
| CCC(C(=O)Nc1ccc2c(c1)OCCO2)c1ccccc1 (centres undefined) | -14.5% (inactive) |
| CN(C)S(=O)(=O)c1ccc(Oc2ccc(S(=O)(=O)N(C)C)cc2)cc1 | 53.5% (active) |
| O=C1c2ccccc2C(=O)N1CCC#Cc1ccc2cc(C3(O)CCCCC3)oc(=O)c2c1 | -14.2% (inactive) |
| Cc1ccc(C)c(Cn2nnc3c(=O)[nH]c(C(=O)Nc4ccc(F)cc4)nc32)c1 | -8.13% (inactive) |
| CN(c1ccccc1)c1ccc(/C=c2\s/c(=C(/C#N)C(=O)C(C)(C)C)n(Cc3ccco3)c2=O)cc1 | 47.5% (active) |
| CC(=O)Nc1ccc(S(=O)(=O)NCCC(=O)N2CCN(c3ccccc3Cl)CC2)cc1 | -3.47% (inactive) |
